Measured values as given in paper PMC4101349 (Translational Oncology, 2014).

What was measured:
[1] = test system: PC9/gef B4 cells; assay: Alamar Blue cytotoxicity assay, PC9/gef B4; format: cell-based; settings: Homo sapiens, 72 h, read-out: IC50 (50% inhibition of cell growth)
Outline: (§1)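 Cells were seeded at 3000 per well and incubated overnight at 37°C. They were then exposed for 72 h to a range of test compound concentrations, alone or combined with a PI3K inhibitor. Alamar Blue was added for 6 h and absorbance read at 570 and 600 nm. IC50 was derived by the median-effect principle, as mean ± SD of three independent experiments. A549 was kept in DMEM; other lines in RPMI 1640 with 10% FBS, at 37°C and 5% CO2.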

[2] = test system: PC9/gef B4 cells; assay: Mouse xenograft model, PC9/gef B4; format: in vivo, BALB/c nude mice; settings: PC9/gef B4-xenografted mice; LY294002 40 mg/kg i.p. daily
Outline: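 PC9/gef B4 cells were implanted s.c. in the flank of male BALB/c nude mice, six weeks old. At about 70 mm3, mice were randomized into four groups: vehicle, test compound 5 mg/kg i.v. every other day ×5, PI3K inhibitor by daily i.p. injection, or the combination. Vehicle was saline with 8% DMSO, 6% Tween-80 and 16% cremophor. Caliper tumor volume was calculated as (length × width²)/2.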

[3] = test system: H460 cells; assay: Alamar Blue cytotoxicity assay, H460; format: cell-based; settings: Homo sapiens, NCI-H460, 72 h, read-out: IC50 (50% inhibition of cell growth)
Outline: as §1

[4] = test system: DNA repair proteins (Mre11, Nbs1, pNbs1, Rad50, Rad51, FANCD2); assay: Western blot of DNA repair proteins in lung cancer cells; format: cell-based, human; settings: LY294002 40 μM with 20 μM BO-1509, 24 hours; H460, A549, PC9, PC9/gef B4
Outline: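 H460, A549, PC9 and PC9/gef B4 cells were treated for 24 h with 10-80 μM test compound. Alternatively, they received 20 μM test compound and/or 40 μM PI3K inhibitor for 24 h. Lysates in electrophoresis sample buffer were run on SDS-PAGE and transferred to PVDF. Membranes took primary antibodies overnight at 4°C and HRP secondary antibody for 1 h at room temperature. Detection was by chemiluminescence, with β-actin as loading control.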

[5] = test system: H460 cells; assay: H460 xenograft: histopathology of tumor; format: in vivo, BALB/c nude mice; settings: H460-xenografted mice; 29th day; histopathologic examination
Outline: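 Nude mice were inoculated s.c. in the flank with H460 cells (approximately 3 × 10^6 to 5 × 10^6 in 100 μl PBS). Dosing began at about 100 mm3: test compound 5 mg/kg i.v. every other day ×5, PI3K inhibitor 40 mg/kg i.p. daily, or both. Tumors were taken 24 h after the final treatment for cleaved caspase-3 immunohistochemistry. Lungs were taken 29 days after transplantation for H&E histology.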

[6] = test system: PC9 cells; assay: Alamar Blue cytotoxicity assay, PC9; format: cell-based; settings: Homo sapiens, PC-9, 72 h, read-out: IC50 (50% inhibition of cell growth)
Outline: as §1

[7] = test system: A549 cells; assay: Alamar Blue cytotoxicity assay, A549; format: cell-based; settings: Homo sapiens, A549, 72 h, read-out: IC50 (50% inhibition of cell growth)
Outline: as §1

[8] = Complete blood profile in treated mice; format: in vivo, BALB/c nude mice; settings: 10th day
Outline: (§2)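 Male BALB/c nude mice, six weeks old, received vehicle, test compound, PI3K inhibitor, or both. The test compound was given at 5 mg/kg i.v. on days 0, 2, 4, 6 and 8; the inhibitor at 40 mg/kg i.p. daily. Vehicle was 0.9% saline with 8% DMSO, 6% Tween-80 and 16% cremophor. Hematological and serum biochemical parameters were measured 1 day after the last i.v. injection.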

[9] = Blood enzymes / biochemical parameters in treated mice; format: in vivo; settings: 10th day; BALB/c nude mice; mean ± SD
Outline: as §2

[10] = test system: H460, A549, PC9, or PC9/gef B4 cells; assay: Mouse xenograft models, suppression of tumor growth; format: in vivo, BALB/c nude mice; settings: H460, A549, PC9, PC9/gef B4 xenografts; BO-1509 5 mg/kg i.v. every other day times five; LY294002 40 mg/kg i.p. daily

O=c1cc(N2CCOCC2)oc2c(-c3ccccc3)cccc12 [LY294002, 2-(4-morpholinyl)-8-phenyl-4H-1-benzopyran-4-one]
IC50 [1]: 31.3 ± 3.8 µM
suppression of the tumor burden [2]: ~40%
IC50 [3]: 111 ± 15.1 µM
BO-1509-induced increase in pNbs1 and Rad51 [4]: suppressed
metastasis in the lungs [5]: 80%
IC50 [6]: 56.9 ± 1.1 µM
IC50 [7]: 28.4 ± 4.3 µM
Basophils ([8]; BALB/c nude mice, mean ± SD): 0.07 ± 0.00 10^3/μl
Eosinophils ([8]; BALB/c nude mice, mean ± SD): 0.06 ± 0.01 10^3/μl
Hematocrit ([8]; BALB/c nude mice, mean ± SD): 54.1 ± 0.70%
Hemoglobin ([8]; BALB/c nude mice, mean ± SD): 16.25 ± 0.10 g/dL
Lymphocytes ([8]; BALB/c nude mice, mean ± SD): 0.81 ± 0.10 10^3/μl
Mean cell hemoglobin ([8]; BALB/c nude mice, mean ± SD): 15.40 ± 0.09 pg
Mean cell volume ([8]; BALB/c nude mice, mean ± SD): 51.5 ± 0.30 fL
Mean corpuscular hemoglobin concentration ([8]; BALB/c nude mice, mean ± SD): 29.90 ± 0.30 g/dL
Monocytes ([8]; BALB/c nude mice, mean ± SD): 0.15 ± 0.05 10^3/μl
Neutrophils ([8]; BALB/c nude mice, mean ± SD): 1.27 ± 0.10 10^3/μl
Platelets ([8]; BALB/c nude mice, mean ± SD): 783 ± 86 10^3/μl
RBC distribution width ([8]; BALB/c nude mice, mean ± SD): 20.90 ± 1.00%
RBCs ([8]; BALB/c nude mice, mean ± SD): 10.53 ± 0.10 10^6/μl
WBCs ([8]; BALB/c nude mice, mean ± SD): 2.37 ± 0.20 10^3/μl
decrease of RBC count and hemoglobin concentration ([8]; treated mice versus control): minimal changes
AST [9]: 75.6 ± 17.8 U/l
Alanine aminotransferase [9]: 31.6 ± 2.5 U/l
Blood urea nitrogen [9]: 25.0 ± 5.8 mg/dL
Glucose (GLU-P) [9]: 172 ± 23 mg/dL
LDH [9]: 463 ± 117 U/l
suppression of the tumor burden [10]: limited
